According to ChEMBL document CHEMBL3044834, “Novel protoporphyrinogen oxidase inhibitors: 3H-pyrazolo[3,4-d][1,2,3]triazin-4-one derivatives” (J Agric Food Chem, 2008):

How the values were obtained:
Type in all cases: functional
[1] = system: Digitaria sanguinalis; test: Herbicidal activity against Digitaria sanguinalis (hairy crabgrass) assessed as inhibition of fresh weed plant weight at 1500 g/ha using pre-emergence treatment protocol
[2] = system: Amaranthus retroflexus; test: Herbicidal activity against Amaranthus retroflexus assessed as inhibition of fresh weed plant weight at 1500 g/ha using post-emergence treatment protocol
How it was run: (§1)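 Test compounds made up as emulsions by dissolving in 100 µL N,N-dimethylformamide, then adding a little Tween 20 and water. For post-emergence, weed seedlings at one leaf and one stem were sprayed at the same rates as the pre-emergence test. Fresh weight was recorded 15 days after treatment and expressed as percent inhibition versus controls. All treatments were run in triplicate.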

[3] = system: Amaranthus retroflexus; test: Herbicidal activity against Amaranthus retroflexus assessed as inhibition of fresh weed plant weight at 1500 g/ha using pre-emergence treatment protocol
[4] = system: Brassica rapa subsp. oleifera; test: Herbicidal activity against Brassica rapa subsp. oleifera assessed as inhibition of fresh weed plant weight at 187.5 g/ha using post-emergence treatment protocol; how it was run: as §1
[5] = system: Brassica rapa subsp. oleifera; test: Herbicidal activity against Brassica rapa subsp. oleifera assessed as inhibition of fresh weed plant weight at 375 g/ha using post-emergence treatment protocol; how it was run: as §1
[6] = system: Brassica rapa subsp. oleifera; test: Herbicidal activity against Brassica rapa subsp. oleifera assessed as inhibition of fresh weed plant weight at 750 g/ha using post-emergence treatment protocol; how it was run: as §1
[7] = system: Brassica rapa subsp. oleifera; test: Herbicidal activity against Brassica rapa subsp. oleifera assessed as inhibition of fresh weed plant weight at 187.5 g/ha using pre-emergence treatment protocol
[8] = system: Brassica rapa subsp. oleifera; test: Herbicidal activity against Brassica rapa subsp. oleifera assessed as inhibition of fresh weed plant weight at 375 g/ha using pre-emergence treatment protocol
[9] = system: Brassica rapa subsp. oleifera; test: Herbicidal activity against Brassica rapa subsp. oleifera assessed as inhibition of fresh weed plant weight at 750 g/ha using pre-emergence treatment protocol
[10] = system: Digitaria sanguinalis; test: Herbicidal activity against Digitaria sanguinalis (hairy crabgrass) assessed as inhibition of fresh weed plant weight at 1500 g/ha using post-emergence treatment protocol; how it was run: as §1
[11] = system: Brassica rapa subsp. oleifera; test: Herbicidal activity against Brassica rapa subsp. oleifera assessed as inhibition of fresh weed plant weight at 1500 g/ha using post-emergence treatment protocol; how it was run: as §1
[12] = system: Brassica rapa subsp. oleifera; test: Herbicidal activity against Brassica rapa subsp. oleifera assessed as inhibition of fresh weed plant weight at 1500 g/ha using pre-emergence treatment protocol
[13] = system: Echinochloa crus-galli; test: Herbicidal activity against Echinochloa crus-galli (barnyard grass) assessed as inhibition of fresh weed plant weight at 750 g/ha using pre-emergence treatment protocol
[14] = system: Amaranthus retroflexus; test: Herbicidal activity against Amaranthus retroflexus assessed as inhibition of fresh weed plant weight at 750 g/ha using pre-emergence treatment protocol; how it was run: as §1
[15] = system: Amaranthus retroflexus; test: Herbicidal activity against Amaranthus retroflexus assessed as inhibition of fresh weed plant weight at 375 g/ha using pre-emergence treatment protocol
[16] = system: Digitaria sanguinalis; test: Herbicidal activity against Digitaria sanguinalis (hairy crabgrass) assessed as inhibition of fresh weed plant weight at 187.5 g/ha using pre-emergence treatment protocol
[17] = system: Amaranthus retroflexus; test: Herbicidal activity against Amaranthus retroflexus assessed as inhibition of fresh weed plant weight at 187.5 g/ha using post-emergence treatment protocol; how it was run: as §1
[18] = system: Digitaria sanguinalis; test: Herbicidal activity against Digitaria sanguinalis (hairy crabgrass) assessed as inhibition of fresh weed plant weight at 750 g/ha using post-emergence treatment protocol; how it was run: as §1
[19] = system: Amaranthus retroflexus; test: Herbicidal activity against Amaranthus retroflexus assessed as inhibition of fresh weed plant weight at 187.5 g/ha using pre-emergence treatment protocol
[20] = system: Amaranthus retroflexus; test: Herbicidal activity against Amaranthus retroflexus assessed as inhibition of fresh weed plant weight at 750 g/ha using post-emergence treatment protocol; how it was run: as §1
[21] = system: Amaranthus retroflexus; test: Herbicidal activity against Amaranthus retroflexus assessed as inhibition of fresh weed plant weight at 375 g/ha using post-emergence treatment protocol; how it was run: as §1
[22] = system: Echinochloa crus-galli; test: Herbicidal activity against Echinochloa crus-galli (barnyard grass) assessed as inhibition of fresh weed plant weight at 750 g/ha using post-emergence treatment protocol; how it was run: as §1
[23] = system: Echinochloa crus-galli; test: Herbicidal activity against Echinochloa crus-galli (barnyard grass) assessed as inhibition of fresh weed plant weight at 375 g/ha using post-emergence treatment protocol; how it was run: as §1
[24] = system: Echinochloa crus-galli; test: Herbicidal activity against Echinochloa crus-galli (barnyard grass) assessed as inhibition of fresh weed plant weight at 187.5 g/ha using post-emergence treatment protocol; how it was run: as §1
[25] = system: Digitaria sanguinalis; test: Herbicidal activity against Digitaria sanguinalis (hairy crabgrass) assessed as inhibition of fresh weed plant weight at 750 g/ha using pre-emergence treatment protocol
[26] = system: Digitaria sanguinalis; test: Herbicidal activity against Digitaria sanguinalis (hairy crabgrass) assessed as inhibition of fresh weed plant weight at 375 g/ha using pre-emergence treatment protocol
[27] = system: Digitaria sanguinalis; test: Herbicidal activity against Digitaria sanguinalis (hairy crabgrass) assessed as inhibition of fresh weed plant weight at 375 g/ha using post-emergence treatment protocol; how it was run: as §1
[28] = system: Digitaria sanguinalis; test: Herbicidal activity against Digitaria sanguinalis (hairy crabgrass) assessed as inhibition of fresh weed plant weight at 187.5 g/ha using post-emergence treatment protocol; how it was run: as §1
[29] = system: Echinochloa crus-galli; test: Herbicidal activity against Echinochloa crus-galli (barnyard grass) assessed as inhibition of fresh weed plant weight at 375 g/ha using pre-emergence treatment protocol; how it was run: as §1
[30] = system: Echinochloa crus-galli; test: Herbicidal activity against Echinochloa crus-galli (barnyard grass) assessed as inhibition of fresh weed plant weight at 187.5 g/ha using pre-emergence treatment protocol; how it was run: as §1
[31] = system: Echinochloa crus-galli; test: Herbicidal activity against Echinochloa crus-galli (barnyard grass) assessed as inhibition of fresh weed plant weight at 1500 g/ha using pre-emergence treatment protocol
[32] = system: Echinochloa crus-galli; test: Herbicidal activity against Echinochloa crus-galli (barnyard grass) assessed as inhibition of fresh weed plant weight at 1500 g/ha using post-emergence treatment protocol; how it was run: as §1

Row | SMILES | inhibition at 1500 g/ha [1] [%] | inhibition at 1500 g/ha [2] [%] | inhibition at 1500 g/ha [3] [%] | inhibition at 187.5 g/ha [4] [%] | inhibition at 375 g/ha [5] [%] | inhibition at 750 g/ha [6] [%] | inhibition at 187.5 g/ha [7] [%] | inhibition at 375 g/ha [8] [%] | inhibition at 750 g/ha [9] [%] | inhibition at 1500 g/ha [10] [%] | inhibition at 1500 g/ha [11] [%] | inhibition at 1500 g/ha [12] [%] | inhibition at 750 g/ha [13] [%] | inhibition at 750 g/ha [14] [%] | inhibition at 375 g/ha [15] [%] | inhibition at 187.5 g/ha [16] [%] | inhibition at 187.5 g/ha [17] [%] | inhibition at 750 g/ha [18] [%] | inhibition at 187.5 g/ha [19] [%] | inhibition at 750 g/ha [20] [%] | other results
1 | C#CCN1C(=O)COc2cc(F)c(-n3nnc4c(cnn4CCC)c3=O)cc21 | 100 | 99.6 | 100 | 35.4 | 64.6 | 70.3 | 63.4 | 67.9 | 82.1 | 33.9 | 90.7 | 98.1 | 87 | 100 | 73.8 | 80.4 | 14.6 | 16.7 | 37.7 | 87.8 | inhibition at 375 g/ha [21]: 41.5%; inhibition at 750 g/ha [22]: 61%; inhibition at 375 g/ha [23]: 19%; inhibition at 187.5 g/ha [24]: 0.5%; inhibition at 750 g/ha [25]: 93.5%; inhibition at 375 g/ha [26]: 91.3%; inhibition at 375 g/ha [27]: 5.6%; inhibition at 187.5 g/ha [28]: 0%; inhibition at 375 g/ha [29]: 80.1%; inhibition at 187.5 g/ha [30]: 43.7%; inhibition at 1500 g/ha [31]: 95.4%; inhibition at 1500 g/ha [32]: 91.5%
2 | C#CCOc1cc(-n2nnc3c(cnn3CC=C)c2=O)c(F)cc1Cl | 37.4 | 88.6 | 87 | 0 | 3.4 | 7.4 | 0 | 0 | 0 | 41.3 | 18.5 | 7.4 | 0 | 41 | 27.9 | 6.5 | 7.3 | 19.4 | 21.3 | 41.5 | inhibition at 375 g/ha [21]: 12.2%; inhibition at 750 g/ha [22]: 17.1%; inhibition at 375 g/ha [23]: 11.2%; inhibition at 187.5 g/ha [24]: 7.3%; inhibition at 750 g/ha [25]: 17.4%; inhibition at 375 g/ha [26]: 13%; inhibition at 375 g/ha [27]: 0%; inhibition at 187.5 g/ha [28]: 0%; inhibition at 375 g/ha [29]: 0%; inhibition at 187.5 g/ha [30]: 0%; inhibition at 1500 g/ha [31]: 0%; inhibition at 1500 g/ha [32]: 38.3%
3 | C=CCOc1cc(-n2nnc3c(cnn3CC=C)c2=O)c(F)cc1Cl | 10.5 | 100 | 60.1 | 0 | 0 | 2.9 | 9 | 11.9 | 16.4 | 23.1 | 10.3 | 30.5 | 16.9 | 34.4 | 27.9 | 0 | 12.2 | 11.1 | 1.6 | 100 | inhibition at 375 g/ha [21]: 85.4%; inhibition at 750 g/ha [22]: 22%; inhibition at 375 g/ha [23]: 18%; inhibition at 187.5 g/ha [24]: 2.4%; inhibition at 750 g/ha [25]: 4.3%; inhibition at 375 g/ha [26]: 0%; inhibition at 375 g/ha [27]: 0%; inhibition at 187.5 g/ha [28]: 0%; inhibition at 375 g/ha [29]: 10%; inhibition at 187.5 g/ha [30]: 6.5%; inhibition at 1500 g/ha [31]: 30.1%; inhibition at 1500 g/ha [32]: 32.3%
4 | C=CCN1C(=O)COc2cc(F)c(-n3nnc4c(cnn4CCC)c3=O)cc21 | 90.7 | 100 | 100 | 12.6 | 45.1 | 78.9 | 26.9 | 82.8 | 100 | 52.8 | 97.5 | 100 | 62.8 | 100 | 77 | 37 | 48.8 | 33.3 | 67.2 | 100 | inhibition at 375 g/ha [21]: 100%; inhibition at 750 g/ha [22]: 7.3%; inhibition at 375 g/ha [23]: 2.3%; inhibition at 187.5 g/ha [24]: 1.5%; inhibition at 750 g/ha [25]: 71.7%; inhibition at 375 g/ha [26]: 67.4%; inhibition at 375 g/ha [27]: 25%; inhibition at 187.5 g/ha [28]: 8.3%; inhibition at 375 g/ha [29]: 55%; inhibition at 187.5 g/ha [30]: 42.9%; inhibition at 1500 g/ha [31]: 86.4%; inhibition at 1500 g/ha [32]: 20.1%
